{"source": "PubChem BioAssay AID504831", "about": "(Southern Research Specialized Biocontainment Screening …, 2011)", "data": [{"system": "Bladder 5637 cells viability, CellTiter-Glo, 72 h", "assay": "cytotoxicity in 5637 bladder cells, dose response, cytotoxicity control for bacterial capsule biogenesis inhibitors, cell-based, set 3 (AID 504831)", "how_it_was_run": "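Test system: Human bladder carcinoma 5637 cell line | Compound dosing: 8 doses, 2.3–300 µM | Timing: 72 h treatment | Measured by: CellTiter-Glo luminescence | Read-out: CC50 from viability relative to cell control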", "units": {"CC50": "µM"}, "values": [{"molecule": "O=C(Nc1cc(-c2ccccc2)sc1C(=O)O)c1cc2ccccc2o1", "CC50": 167}, {"molecule": "O=C(Nc1cc(-c2ccccc2)sc1C(=O)O)c1ccc2c(c1)OCCO2", "CC50": 82.1}, {"molecule": "O=C(Nc1cc(-c2ccccc2)sc1C(=O)O)c1cccc(F)c1", "CC50": 76.9}, {"molecule": "O=C(Nc1cc(-c2ccccc2)sc1C(=O)O)c1ccc(Cl)s1", "CC50": 71.5}, {"molecule": "CCOc1ccc(-c2cc(NC(=O)c3cccc(Cl)c3)c(C(=O)O)s2)cc1", "CC50": 83.9}, {"molecule": "COC(=O)c1sc(-c2ccccc2)cc1NC(=O)c1c(F)cccc1F", "CC50": 10.4}, {"molecule": "CCOc1ccc(-c2cc(NC(=O)c3ccc(OC)c(OC)c3)c(C(=O)O)s2)cc1", "CC50": 82.8}, {"molecule": "O=C(Nc1cc(-c2ccccc2)sc1C(=O)O)c1cccc(Cl)c1", "CC50": 52.6}, {"molecule": "O=C(Nc1cc(-c2ccccc2)sc1C(=O)O)c1cc(Cl)c2c(c1)OCCO2", "CC50": 242}, {"molecule": "Cc1ccc(C(=O)Nc2cc(-c3ccccc3)sc2C(=O)O)s1", "CC50": 63.6}, {"molecule": "O=C(O)c1sc(-c2ccccc2)cc1NC(=O)C1CCCC1", "CC50": 169}, {"molecule": "Cc1onc(-c2ccccc2)c1C(=O)Nc1cc(-c2ccccc2)sc1C(=O)O", "CC50": 52.6}, {"molecule": "O=C(O)c1sc(-c2ccccc2)cc1NC(=O)C1CCCCC1", "CC50": 115}, {"molecule": "Cc1c(C(=O)Nc2cc(-c3ccccc3)sc2C(=O)O)oc2ccccc12", "CC50": 48.7}, {"molecule": "O=C(Nc1cc(-c2ccccc2)sc1C(=O)O)c1cccs1", "CC50": 89.3}, {"molecule": "O=C(Nc1cc(-c2ccccc2)sc1C(=O)O)c1ccc(Br)o1", "CC50": 104}]}]}
